Only a selection was taken, and hits are over-represented in it overall.
Fibroblast inh: antiproliferative effect on LL 47 fibroblasts – human, LL 47 cells, CellTiter-Glo luminescence, primary screen. LL 47 human lung fibroblast viability, ATP luminescence; active compounds read low. AID 719, 2007. actives 1.1% (n = 85,000). viability, % at 10 µM;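 active = viability at or below 50% in the single dose screen; inactive = viability above 50%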;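 also: compound exposure lasted 72 h before the ATP readout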
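Test system: LL 47 human lung fibroblasts; Quantity: 1,150 cells/well; Buffer or medium: IMEM plus 15% FBS; Dosing: tenfold compound dosing solution, DMSO at 0.1%; Timing: overnight cell rest, 72 h compound treatment at 37 °C; Detection: ATP-based CellTiter-Glo luminescent readout; Read-out basis: viability percentage against median untreated-cell control; Controls: cell-only wells, no compound.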
HCT116 PTEN-null: growth suppression of PTEN-null HCT116, primary screen, cell-based, CellTiter-Glo; HCT116 PTEN-null viability, 60 h; active compounds read low; viability, % at 10 µM; actives 1.2% (n = 140,000);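 active = viability at or below a set limit, 4 SD under the median of all tested compounds, cut at about 3.7% in these data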;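 also: PTEN knockout HCT116 line with beta catenin targeted HCT116 as companion control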
H69AR growth 86K: proliferation blockers of H69AR lung cancer cells, primary screen, cell-based, human, 86K library. actives 6% (n = 85,000). AID 598, 2007. viability, % at 10 µM. H69AR lung tumor viability, ATP luminescence, 72 h; active compounds read low;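 active = viability at or below 40%; inactive = viability above 40%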;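 also: multidrug resistant small cell line overexpressing MRP-1 efflux transporter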
HUVEC inhibit: inhibitors of HUVEC proliferation, primary screen, cell-based, 384-well. CellTiter-Glo luminescence, 72 h; active compounds read low. viability, % at 10 µM (by protocol). actives 1.1% (n = 86,000);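 active = viability at or below 30%; inactive = viability above 30%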
HCT116 bCat-KO: primary screen for growth suppressors in beta-catenin knockout HCT116 cells (colon tumor, human) | HCT116 beta-catenin knockout viability, CellTiter-Glo, 60 h; active compounds read low | viability, % at 10 µM | actives 1.5% (n = 140,000) | AID 818, 2007;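 active = viability at or under a set limit, the compound median less 4 SD, cut at about 6% in these data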
A number is an active result; . = inactive; / = no result shown.

SMILES	Fibroblast inh	HCT116 PTEN-null	H69AR growth 86K	HUVEC inhibit	HCT116 bCat-KO
C=CCn1c(=O)c(C(=O)Nc2ccccc2C(=O)OCC)c(O)c2ccccc21	.	.	.	.	.
COc1cccc(-c2csc(N3CCN(C(=O)NC45CC6CC(CC(C6)C4)C5)CC3)n2)c1	.	.	.	.	.
O=C(NCc1ccco1)c1cnc2ccccn2c1=O	.	.	.	.	.
CCOC(=O)NC1(NCc2ccccc2)Oc2ccccc2O1	.	.	19	.	.
COc1ccccc1/C=C/C1(C(=O)NC2CCCC2)CC(=O)N1c1ccc(F)cc1 (stereo not drawn)	1.9	.	0.5	.	.
O=C(CN1CCN(c2ccc(O)cc2)CC1)NC(=O)NCc1ccco1	/	.	/	/	.
CCOC(=O)CSc1cccc2cccnc12	46	2.7	0.3	.	6.0
Clc1ccccc1-c1nc2nc3ccccc3nc2n1-c1ccc2c(c1)OCO2	/	.	/	/	.
O=C(CSc1ncnc2c1oc1ccccc12)Nc1cccc(C(F)(F)F)c1	.	.	17	.	.
O=C(COC(=O)/C=C/c1ccc(F)cc1)Nc1ccccc1-c1ccccc1	/	.	/	/	.
CCOC(=O)c1cc2c(=O)n3cccc(C)c3nc2n(Cc2ccco2)c1=NC(=O)c1ccccc1	.	.	25	.	.
CC(=O)N1CCc2c(sc(NC(=O)C3CC3)c2-c2nc3ccccc3s2)C1	.	.	.	.	6.0
Nc1c(Cl)ncnc1N/N=C/c1ccc2ccccc2n1	/	3.0	/	/	5.1
C=CCn1c(SCC(=O)N2CCc3ccccc3C2)nnc1-c1ccncc1	/	.	/	/	.
CN(c1ccccc1)S(=O)(=O)c1ccc(C(=O)Nc2nnc(-c3ccc(F)cc3)o2)cc1	.	.	34	2.0	.
CCOc1ccc2nc(NC(=O)c3ccoc3C)sc2c1	35.4	.	20.4	.	.
COc1cc(NC(=O)Nc2cccc(Cl)c2)c(OC)cc1NC(=O)CN1CCCCC1	.	.	7.8	12	.
O=C(CCNc1cccc(Cl)c1)c1ccco1	.	.	2.2	.	.
COc1ccccc1C(=O)NNC1=C(C(=O)C(F)(F)F)CCC1	/	.	/	/	.
O=C(C1CCN(S(=O)(=O)N2CCCCC2)CC1)N1CCCCC1	/	.	/	/	.
CN1CCN(C(=O)c2cc3nc(-c4ccccc4)cc(-c4ccccc4)n3n2)CC1	.	.	.	.	.
CCCCNC(=O)COc1ccccc1[N+](=O)[O-]	/	.	/	/	.
Cc1ccc2[nH]c3c(c2c1)CCc1cn[nH]c1-3	.	.	39	.	.
Nc1c(C(=O)NCC2CCCO2)sc2nc3c(c(-c4ccco4)c12)CC/C3=C\c1ccco1 (stereo not drawn)	/	.	/	/	.
O=C1/C(=C/c2cccnc2)Oc2cc(OS(=O)(=O)c3ccccc3)ccc21	.	.	3.4	.	.
SMILES	Fibroblast inh	HCT116 PTEN-null	H69AR growth 86K	HUVEC inhibit	HCT116 bCat-KO
Nc1cnc(Br)cc1Br	/	.	/	/	.
O=C(NCc1ccco1)c1cnn2c(C(F)F)cc(-c3ccccc3)nc12	.	.	.	.	.
COc1c(Br)cc(Br)cc1/C=N/n1c(C)nnc1C	.	.	25	.	.
CCOc1ccccc1Nc1nc(-c2sc(NC(=O)c3ccc([N+](=O)[O-])cc3)nc2C)cs1	/	1.5	/	/	0.8
C=CCc1cc(C=O)cc(OC)c1OCc1c(Cl)cccc1Cl	/	.	/	/	.
COc1ccc2c(c1)CCc1c(C(=O)Nc3cc(C)n(Cc4ccc(Cl)cc4)n3)noc1-2	.	.	5.3	.	.
Cc1cc(OCC(=O)Nc2ccc(S(=O)(=O)NC3=NCCCCC3)cc2)c(C(C)C)cc1Cl	/	.	/	/	.
CC(C)c1ccc(S(=O)(=O)/N=C2/C=C(Sc3ncn[nH]3)C(=O)c3ccccc32)cc1	/	.	/	/	2.1
COc1ccc(N=CC2=C(Nc3ccc(OC)cc3)c3c(C)nn(-c4ccccn4)c3CC2)cc1	.	/	39	3.0	/
COc1cc(NC(=S)N2CCCC(CO)C2)c(OC)cc1Cl (stereo not drawn)	/	.	/	/	.
O=C(Nc1ccccc1)N1CCN(Cc2ccc3c(c2)OCO3)CC1	.	.	.	.	.

From PubChem BioAssay
